Screening results from PubChem BioAssay.
STAT1 inh = STAT1 signaling inhibition; NIH 3T3 STAT1-luciferase reporter, IFN-gamma, luminescence; inhibition, % at 5.5 µM; actives 0.35% (n = 200,000);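 active = inhibition above a set limit, the mean inhibition across all tested compounds plus 3 SD, cut at about 34% in these data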;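 also: 0% = IFN-gamma with DMSO and 100% = IFN-gamma with 300 µM nifuroxazide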
STAT3 inh = STAT3 signaling inhibition. U3A cells, IL-6 STAT3-luciferase reporter, luminescence; host cell line lacks STAT1. inhibition, % at 5.5 µM. actives 0.89% (n = 190,000). AID 862;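 active = inhibition above the mean inhibition across all screened compounds plus 3 SD, cut at about 44% in these data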;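 also: 0% = DMSO only wells and 100% = 100 µM nifuroxazide control wells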
APP 5'UTR act = activates APP 5'UTR luciferase reporter; SH-SY5Y APP 5'UTR luciferase reporter, luminescence; zero percent = DMSO vehicle wells; activation, % at 2 µM; actives 1% (n = 190,000);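 active = activation above a set limit, based on mean plus 3 SD of controls, cut at about 140% in these data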
STAT3 act = increases IL-6 driven STAT3 reporter signal. actives 0.91% (n = 190,000). U3A cells, IL-6 STAT3-luciferase reporter, luminescence; 100% = signal with IL-6 EC80 alone. AID 871. activation (% of control), % at 5.6 µM;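 active = activation above the screen-wide mean of compound activation plus 3 SD, cut at about 130% in these data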;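 also: 0% = background luminescence of wells with medium and substrate only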
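Assay system – human STAT1-deficient U3A cells with stable STAT3-luciferase reporter · Also added – IL-6 (33 ng/mL) · Schedule – compound 1 h, then IL-6 6 h at 37 °C · Technique – reporter luminescence signal · Evaluation – % activation versus median of IL-6-stimulated wells · Benchmarks – IL-6-only wells as 100% reference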
STAT1 activator = activators of IFN-gamma induced STAT1 signaling | AID 932 | activation (% of control), % at 5.5 µM | actives 2.6% (n = 200,000) | NIH 3T3 STAT1-luciferase reporter, luminescence; 100% = IFN-gamma alone, no compound;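 active = activation above the screen-wide mean activation plus 3 SD, cut at about 130% in these data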;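 also: raw ratio to IFN-gamma control signal so 100% means no change and 0% no light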
NF-kB neuron act = compounds increasing NF-kB expression in human neuronal cells; NF-kB reporter expression; stronger effect = higher value; fold change at 12.5 µM; actives 1.6% (n = 190,000); AID 1239; in the data active = fold change above about 3.3
* = called active by the depositor; / = no result shown. In the library only some 4.9% were active in any assay of this set; here they are far more common.

SMILES | STAT1 inh | STAT3 inh | APP 5'UTR act | STAT3 act | STAT1 activator | NF-kB neuron act
Cc1cccnc1CN1CCN(C(=O)c2cc(COc3ccc4ncccc4c3)on2)CC1 | 36* | 46* | -10 | 63 | 67 | 0.65
O=C(OCC(=O)N1CCCC1)c1ccc(NS(=O)(=O)c2cccs2)cc1O | 0 | 11 | -10 | 93 | 98 | 0.93
O=c1c2c(nc3cc(-c4cccc(Cl)c4)[nH]n13)CCC2 | -39 | 6 | 143* | 98 | 135* | 5.4*
COC(c1ccccc1)c1nnc(CCC(=O)N(C)CCOc2ccccc2)o1 (centres undefined) | -37 | 3 | 34 | 103 | 135* | 2.2
CC1=NN(c2ccccc2)C(=O)C1N=Nc1ccc(N)cc1 (centres undefined) | 2 | 8 | -25 | 97 | 98 | 0.64
O=C(CSc1cccc[n+]1[O-])Nc1ccc2c(c1)OCO2 | -4 | 6 | 7 | 97 | 103 | 1.2
C[n+]1c(/C=C/c2ccc3c(c2)OCO3)ccc2ccccc21 | -18 | 14 | 185* | 94 | 115 | 0.58
CCOC(=O)c1noc(C)c1C(=O)Nc1nccs1 | 9 | -6 | 7 | 106 | 92 | 6*
O=c1[nH]c(=O)n([C@H]2C[C@H](O)[C@@H](CO)O2)cc1C(F)(F)F | -10 | 0 | -59 | 103 | 109 | 5.4*
COc1ccc(C(=O)C[n+]2cc(-c3ccc(OC)cc3)n3c2CCCC3)cc1 | 14 | 5 | 16 | 97 | 86 | 0.82
COc1cc(OC)cc(C(=O)Nc2nc3ccccc3[nH]2)c1 | -34 | 5 | 105 | 99 | 131* | 1.9
CCOC(=O)c1ccc(NC(=O)N2CCc3ccccc32)cc1 | -27 | 10 | 205* | 94 | 125 | 7.9*
COc1ccc2cc3c(N)nn(C(=O)Cc4ccc(Cl)cc4)c3nc2c1 | 2 | 16 | 3 | 94 | 98 | 1.1
Nc1cccc2nc3ccccc3cc12 | -133 | -62 | / | 151* | 172* | 3.9*
CS(=O)(=O)N1N=C(c2ccc(Br)cc2)CC1c1cccs1 (centres undefined) | -19 | -12 | 8 | 110 | 114 | 2
Cc1ccc(C(=O)Nc2ccc3nc(C)sc3c2)s1 | -44 | 4 | 167* | 100 | 141* | 6.6*
Brc1ccc(-c2nc3ccccc3s2)s1 | -41 | 4 | 115 | 105 | 137* | 6.8*
CNC(=S)N1CCN(C(=O)c2ccco2)CC1 | 9 | 3 | 1 | 96 | 92 | 1.2
COc1ccc(NS(=O)(=O)c2ccc(O)c(NC(=O)c3ccc(S(=O)(=O)N4CCCCCC4)cc3)c2)cc1 | 4 | 3 | 12 | 96 | 96 | 1.1
Cc1cc(C)n2nc(-c3ccccc3)cc2n1 | -47 | -20 | 127 | 119 | 142* | 3.7*
O=C(CSCc1cccc(F)c1)NCc1ccccc1 | -36 | 6 | 2 | 101 | 133* | 2.2
Cc1ccc(-c2nc3ccccc3s2)cc1NC(=S)NC(=O)c1ccccc1 | -6 | -15 | 178* | 118 | 106 | 6.8*
CSc1ccc(/C=N/Nc2ccc(Cl)c(C(=O)O)c2)cc1 | -7 | -5 | 139* | 105 | 107 | 12*
N#Cc1c(C#N)c(-c2ccccc2)n(-c2ccc(C(=O)O)cc2)c1N | -10 | 0 | 17 | 101 | 110 | 1.2
Cc1cccc(NC(=O)c2cc(=O)c3ccccc3o2)n1 | -37 | 21 | 9 | 85 | 134* | 1
SMILES | STAT1 inh | STAT3 inh | APP 5'UTR act | STAT3 act | STAT1 activator | NF-kB neuron act
NS(=O)(=O)c1ccc(NC(=O)/C=C/c2ccccc2[N+](=O)[O-])cc1 | 2 | -3 | 4 | 104 | 97 | 0.95
CCN(CC)c1nc2ccccc2c(N)c1-c1ccccc1 | 6 | 21 | 14 | 85 | 95 | 1
COC(=O)c1ccc(OC)c(CSc2nnc(COc3ccc(OC)cc3)o2)c1 | 2 | -5 | -19 | 108 | 96 | 1
O=C(Nc1ccc(Cl)cc1)Nc1nc(-c2ccccc2)cs1 | -5 | 19 | -4 | 93 | 104 | 1.3
C=CCn1cnc2c(nnn2-c2ccc(C)c(C)c2)c1=O | -20 | 10 | 17 | 98 | 116 | 1.8
Cc1ccc(NC(=S)NCCc2ccccc2)nc1 | -42 | -11 | 29 | 116 | 136* | 1.8
CCCn1nnnc1NC(=O)COc1ccc(CC)cc1 | -1 | -4 | 11 | 103 | 101 | 1
COc1ccc(N(C(=O)CNC(=O)c2cccs2)C(C(=O)NCC2CCCO2)c2ccccc2)cc1 (centres undefined) | 10 | 4 | -8 | 98 | 89 | 0.86
CCS(=O)(=O)c1ccc2oc(SCC(=O)N3CCCCC3)nc2c1 | -3 | 15 | 20 | 93 | 101 | 1
O=C(NC1CCCCC1)c1ccc(CNc2nc(=S)[nH]c3ccccc23)cc1 | 3 | -2 | -13 | 104 | 95 | 0.98
CCCNC(=O)C1CCN(c2cc(-c3ccccc3)nc3ncnn23)CC1 | 9 | 5 | -9 | 101 | 91 | 0.96
Cc1ccc(-c2nnc(Sc3nc4ccccc4o3)c3ccccc23)cc1 | 1 | 6 | 38 | 101 | 99 | 4.9*
COc1ccccc1OCc1nc2ccccc2[nH]1 | -34 | 10 | 83 | 95 | 132* | 4*
Clc1ccc(-n2nnc(-c3nccs3)n2)cc1Cl | 4 | / | 199* | / | 98 | 4.8*
COc1ccc(NC(=S)Nc2ccccn2)c(OC)c1 | -40 | -8 | 60 | 114 | 136* | 2
O=C(COc1ccc(Cl)cc1)Nc1ccccc1N1CCOCC1 | -6 | 12 | 1 | 94 | 105 | 1.2
N#Cc1ccc(Cl)cc1NC(=O)COC(=O)c1ccc(S(=O)(=O)N2CCCC2)cc1 | 11 | -43 | 7 | 134* | 90 | 1.2
COc1cccc(C(=O)Nc2nnc(-c3cccs3)s2)c1 | -2 | 58* | 56 | 52 | 102 | 3.3
O=C(CN1CCCCC1)Nc1cccc(Br)c1 | -6 | 9 | -9 | 97 | 105 | 2
CC(=O)N1N=C(c2ccc(C)cc2)CC1c1ccco1 (centres undefined) | -15 | 3 | 31 | 104 | 113 | 1.8
O=C(CCc1ccccc1)Nc1ccc(Cl)cn1 | -33 | 4 | -75 | 101 | 130* | 1.9
CCOc1ccc(NC(=O)Nc2ccccc2SC)cc1 | -30 | 9 | 104 | 97 | 125 | 2
Cc1ccc(NC(=O)c2ccco2)c([N+](=O)[O-])c1 | -45 | 5 | 39 | 100 | 139* | /
O=C(Nc1ccc(N2CCOCC2)cc1)c1ccncc1 | -3 | 1 | -3 | 100 | 97 | 1.1
CCOC(=O)c1sc(NC(=O)c2ccc(CC)s2)nc1C | -29 | 5 | 29 | 99 | 126 | 2.3
CC1(C)Cc2c(sc3nc(-c4cccs4)n(N)c(=O)c23)CO1 | -39 | 11 | 52 | 96 | 138* | 1.2
CN(C)/C=C1\Oc2ccc3ccccc3c2C1=O | -37 | 17 | 86 | 92 | 135* | 3.7*
COc1ccc(S(=O)CC(=O)Nc2ccc(Cl)cc2Cl)cc1 (centres undefined) | 9 | 14 | -3 | 93 | 91 | 1.1
CN1C(=O)NC(c2cccc(O)c2)C(C(=O)c2cccs2)C1(O)C(F)(F)F (centres undefined) | 1 | 7 | 135* | 96 | 99 | 1.8
COc1ccc(N=C2C(=Nc3ccc(OC)cc3)N(c3ccccc3)C(=S)N2C(=O)c2ccc(Cl)cc2)cc1 | -20 | -5 | 10 | 107 | 118 | 6.8*
